Key:
[1] = target: T1, Corticotropin-releasing factor receptor 1 (Homo sapiens, UniProt P34998); assay: Antagonist activity at human recombinant CRF1 receptor; format: functional
T1 sequence (P34998 whole entry): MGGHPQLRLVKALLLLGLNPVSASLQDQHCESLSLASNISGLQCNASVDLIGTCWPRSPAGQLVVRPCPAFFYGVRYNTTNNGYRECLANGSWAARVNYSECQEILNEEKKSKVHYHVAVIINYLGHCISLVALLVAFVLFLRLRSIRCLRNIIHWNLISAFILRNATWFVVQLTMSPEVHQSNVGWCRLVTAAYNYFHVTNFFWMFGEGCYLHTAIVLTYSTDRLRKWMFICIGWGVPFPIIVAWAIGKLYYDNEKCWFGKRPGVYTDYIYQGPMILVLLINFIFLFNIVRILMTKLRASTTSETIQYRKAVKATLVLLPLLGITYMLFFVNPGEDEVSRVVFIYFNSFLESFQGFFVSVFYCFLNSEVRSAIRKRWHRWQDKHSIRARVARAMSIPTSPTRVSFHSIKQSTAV

[2] = Metabolic stability in human liver microsome assessed as maximum bioavailability; format: ADME; details: liver microsomes, read-out: Max Achievable Bioavailability
[3] = system: Rattus norvegicus; assay: AUC (0 to 24 hrs) in rat at 10 mg/kg, po; format: ADME, organism-based, Plasma; parameters: time < 24 hr, dose 10 mg/kg, route oral; details: in vivo
Outline: (§1)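 Rats were given a single oral dose of 10 mg/kg and followed for 24 h. Plasma exposure was expressed as AUC0–24 and oral bioavailability was determined. Brain and plasma levels were measured 1 h post-dose to give the brain/plasma ratio.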

[4] = Volume of distribution in rat at 5 mg/kg, iv after 72 hrs; format: ADME, organism-based; parameters: dose 5 mg/kg, route intravenous; details: in vivo
Outline: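 Rats received a single intravenous dose of 5 mg/kg in a 72 h pharmacokinetic study. Clearance and volume of distribution at steady state (Vdss) were derived.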

[5] = Ratio of drug uptake in brain to plasma in rat at 10 mg/kg, po; format: ADME, organism-based; parameters: dose 10 mg/kg, route oral; details: brain and plasma, read-out: BPR; outline: as §1

| Compound | Ki [1] | Fh [2] | other results |
| --- | --- | --- | --- |
| COc1ccc(-c2c(C)nn3c(NCc4nc(C)no4)cc(C)nc23)c(C)c1 | 63.1 nM | – | – |
| CCN(Cc1nc(C)no1)c1cc(C)nc2c(-c3ccc(OC)cc3C)c(C)nn12 | 5.01 nM | 17% | – |
| COc1ccc(-c2c(C)nn3c(NC(C)Cc4nc(C)no4)cc(C)nc23)c(C)c1 (stereo not given) | 31.6 nM | 32% | – |
| CCC(Nc1cc(C)nc2c(-c3ccc(OC)cc3C)c(C)nn12)c1nnc(C)o1 (stereo not given) | 100 nM | 64% | – |
| COc1ccc(-c2c(C)nn3c(NC(C)Cc4nnc(C)o4)cc(C)nc23)c(C)c1 (stereo not given) | 251 nM | – | – |
| COc1ccc(-c2c(C)nn3c(NC(C)Cc4noc(C)n4)cc(C)nc23)c(C)c1 (stereo not given) | 79.4 nM | 26% | – |
| CCC(Nc1cc(C)nc2c(-c3ccc(OC)cc3OC)c(C)nn12)c1nc(C)no1 (stereo not given) | 50.1 nM | – | – |
| CCCN(CCC)c1cc(C)nc2c(-c3cnc(N(C)C)cc3C)c(C)nn12 | – | 17% | – |
| CC[C@H](Nc1cc(C)nc2c(-c3ccc(OC)cc3C)c(C)nn12)c1nc(C)no1 [VERUCERFONT] | – | – | AUC [3]: 3130 ng·h/mL; Vd [4]: 7.5 L/kg; Kp [5]: 1.6 |

From ChEMBL document CHEMBL1287801, “Discovery of NBI-77860/GSK561679, a potent corticotropin-releasing factor (CRF1) receptor antagonist with improved pharmacokinetic properties” (Bioorg Med Chem Lett, 2010)
